The text below walks through data of ChEMBL document CHEMBL4130629 (J Med Chem, 2018).

Data set [1] can be described thus: Metabolic stability in rat liver microsomes assessed as parent compound remaining after 10 mins. In kind it is ADME, microsome. Conditions: read-out: Stability. Put shortly: (§1)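 Compound at 3 μM was incubated with human or rat liver microsomes, and the percentage of parent compound remaining was measured after 10 min.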
A general note: Microsomes from liver hold many membrane-bound enzymes, among them those of drug oxidation.

A short description of data set [2]: Permeability in human Caco2 cells. In kind it is ADME, cell-based. As to conditions: Caco-2, read-out: permeability. On the technique in general: Passage across Caco-2 layers is used to estimate intestinal permeability.
For data set [3], the system named is Human immunodeficiency virus 1. Briefly: Antiviral activity against ENV pseudotyped CCR5-tropic HIV1 […] infected in human HeLa67 cells after 3 days by luciferase reporter gene assay. In kind it is functional, organism-based. As to conditions: Human immunodeficiency virus 1, HeLa67, 72 h. The procedure, abridged: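 Single-cycle infection with env-deleted, luciferase-reporter HIV-1 pseudotyped with the JRFL (CCR5) envelope, supplied by transfection; viral titers normalized by luminescence without compound. HeLa 67 cells were infected in the presence of compounds given as 3-fold serial dilutions made from 30 mM DMSO stocks.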
(In general: In a reporter assay the amount or activity of a reporter protein is the signal.)

A further data set deals with MT2. Kind of data set: Cytotoxicity against human MT2 cells assessed as decrease in cell viability after 3 days […]. Type of data set: functional. Conditions: MT2, 72 h.
A short description of data set [4]: Metabolic stability in human liver microsomes assessed as parent compound remaining after 10 mins. In kind it is ADME, microsome. Conditions: read-out: Stability. Put shortly:
as §1

Data set [5] is described as follows: Half life in Sprague-Dawley rat at 1 mg/kg, iv. Type of data set: ADME, organism-based. As to conditions: in vivo.
Data set [6] can be described thus: Volume of distribution at steady state in Sprague-Dawley rat at 1 mg/kg, iv. In kind it is ADME, organism-based. As to conditions: in vivo, read-out: Vdss. The procedure, abridged:
(§2)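 Male Sprague-Dawley rats (300−350 g) with jugular vein and/or bile duct cannulas, n = 3 per route; dosed as a solution in PEG-400/ethanol (90/10). The iv dose was 1 mg/kg given as a 0.5 min bolus, with jugular blood sampled from 2 to 1440 min. The po dose was 5 mg/kg after an overnight fast, sampled from 15 to 1440 min. Plasma was taken from EDTA blood.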

Data set [7] is described as follows: Oral bioavailability in Sprague-Dawley rat at 5 mg/kg. In kind it is ADME, organism-based. Conditions: in vivo. Put shortly: as §2
Data set [8] is described as follows: AUC in Sprague-Dawley rat at 5 mg/kg, po after 24 hrs. In kind it is ADME, organism-based. The arrangement: time < 24 hr, dose 5 mg/kg, route oral. As to conditions: in vivo. The procedure, abridged: as §2
Data set [9] can be described thus: Half life in human liver microsomes. Type of data set: ADME, microsome.

The EC50 is the concentration that produces a half-maximal response. As a reminder, the CC50 is the concentration giving 50% cytotoxicity. Turning to `COc1cnc(-n2nccc2C)c2[nH]cc(C(=O)C(=O)N3CCN(C(=O)c4ccccc4)CC3)c12`, the remaining at 10 min stood at 100% in data set [1] and 94% in [4]. For the same molecule, the Papp in data set [2] was 21.6 ×10⁻⁶ cm/s. This molecule registered an EC50 in data set [3] of 1.43 nM. Further, the CC50 in the data set on MT2 was over 300000 nM.

With `CNC(=O)c1ccn(-c2ncc(OC)c3c(C(=O)C(=O)N4CCN(C(=O)c5ccccc5)CC4)c[nH]c23)n1`, the remaining at 10 min amounted to 81% in [1] and 87% in data set [4]. The Papp in [2] was under 1.5 ×10⁻⁶ cm/s. Also, in [3], the EC50 was 0.05 nM. Besides, the CC50 in the data set on MT2 was 166000 nM.

By half-life is commonly meant the time in which the quantity being followed falls by half. Low readings indicate rapid decline, high ones slow decline. As usually defined, the bioavailability is the share of a dose that reaches the circulation, judged against a reference dose that is usually intravenous. Lower therefore signals poor availability. A word on the AUC: it is the area under the concentration-time curve, a measure of exposure. The low end stands for less exposure, the high end for more exposure. Consider `COc1cnc(-n2ccc(CO)n2)c2[nH]cc(C(=O)C(=O)N3CCN(C(=O)c4ccccc4)[C@H](C)C3)c12`, for which the half-life in data set [5] was 174 min. The Vd in [6] was determined as 1.1 L/kg. Also, the bioavailability in [7] was found to be 19%. In addition, the remaining at 10 min was 90% in data set [1] and 81% in data set [4]. In data set [8], this molecule returned an AUC at 24 h of 1.99 µM·h. The molecule further yielded an EC50 in data set [3] of 0.14 nM. Moreover, the CC50 in the data set on MT2 is over 300000 nM.

Consider `COc1cnc(-n2ncnc2C)c2[nH]cc(C(=O)C(=O)N3CCN(C(=O)c4ccccc4)CC3)c12`, for which the figures for the remaining at 10 min in [1] and in data set [4] were 95% and 99%, respectively. Also, in data set [2], the Papp amounted to 9.6 ×10⁻⁶ cm/s. In data set [3], this molecule registered an EC50 of 4.07 nM. Besides, the half-maximal cytotoxic concentration (CC50) in the data set on MT2 was over 300000 nM.

On to `COc1cnc(-n2ccc(CN(C)C)n2)c2[nH]cc(C(=O)C(=O)N3CCN(C(=O)c4ccccc4)CC3)c12`, for which the remaining at 10 min in data set [1] and in data set [4] was 100% each time. In addition, the Papp in data set [2] is 1.5 to 4.1 ×10⁻⁶ cm/s. Moreover, in [3], the EC50 is 0.27 nM. Moreover, in the data set on MT2, the CC50 is over 150000 nM.

Regarding `COCc1ncn(-c2ncc(OC)c3c(C(=O)C(=O)N4CCN(C(=O)c5ccccc5)CC4)c[nH]c23)n1`, the values for the remaining at 10 min in [1] and in [4] were 95% and 97%, respectively. The Papp in data set [2] was under 1.5 ×10⁻⁶ cm/s. In data set [3], this molecule had an EC50 of 0.09 nM. Further, the CC50 in the data set with MT2 was over 300000 nM.

Regarding `COc1cnc(-n2cnc(N)n2)c2[nH]cc(C(=O)C(=O)N3CCN(C(=O)c4ccccc4)[C@H](C)C3)c12`, the remaining at 10 min in data set [1] was determined as 99%; in [4], 95%. In data set [2], the Papp is under 1.5 ×10⁻⁶ cm/s. In addition, a half-maximal response in data set [3] (EC50) required 0.17 nM. For the same molecule, the half-maximal cytotoxic concentration (CC50) in the data set with MT2 is over 300000 nM.

The molecule `COc1cnc(-n2ccnn2)c2[nH]cc(C(=O)C(=O)N3CCN(C(=O)c4ccccc4)CC3)c12` had a half-life in [5] of 96 min. Also, the Vd in [6] stood at 0.23 L/kg. Besides, the bioavailability in data set [7] stood at 59%. The remaining at 10 min in [1] worked out at 82%; in data set [4] it was 83%. The Papp in data set [2] is 7.8 ×10⁻⁶ cm/s. In [8], this molecule gave an AUC at 24 h of 43.5 µM·h. In data set [3], this molecule yielded an EC50 of 0.07 nM. The CC50 in the data set with MT2 turned out to be 225000 nM.

As for `COc1cnc(-n2cc(C)nn2)c2[nH]cc(C(=O)C(=O)N3CCN(C(=O)c4ccccc4)CC3)c12`, the remaining at 10 min worked out at 84% in data set [1] and 94% in data set [4]. For the same molecule, the Papp in [2] was 16.6 ×10⁻⁶ cm/s. Besides, the EC50 in data set [3] was 0.06 nM. Further, the CC50 with MT2 is over 300000 nM.

Turning to `COc1cnc(-n2ccc(N)n2)c2[nH]cc(C(=O)C(=O)N3CCN(C(=O)c4ccccc4)[C@H](C)C3)c12`, the remaining at 10 min is 91% in data set [1] and 92% in data set [4]. Moreover, the EC50 in [3] is 0.16 nM. In the data set with MT2, the CC50 was over 300000 nM.

`COc1cnc(-c2cncs2)c2[nH]cc(C(=O)C(=O)N3CCN(C(=O)c4ccccc4)CC3)c12`: the half-life in data set [9] was 19 min. For the same molecule, the Papp in data set [2] was 1.5 ×10⁻⁶ cm/s. This molecule displayed an EC50 in data set [3] of 0.03 nM. In the data set on MT2, the cytotoxic concentration (CC50) was in the range of 297000 to 300000 nM.

For `COc1cnc(-n2nccc2N)c2[nH]cc(C(=O)C(=O)N3CCN(C(=O)c4ccccc4)[C@H](C)C3)c12`, the remaining at 10 min came to 85% in data set [1] and 68% in data set [4]. Further, in data set [3], the midpoint of the response, the EC50, lay at 0.07 nM. For the same molecule, the CC50 in the data set with MT2 was over 300000 nM.

Take `COc1cnc(-n2cc(F)cn2)c2[nH]cc(C(=O)C(=O)N3CCN(C(=O)c4ccccc4)CC3)c12`: the remaining at 10 min in data set [1] is 83%; in data set [4], 77%. Moreover, the Papp in [2] is 19.5 ×10⁻⁶ cm/s. For the same molecule, in [3], it took 0.03 nM to reach a half-maximal effect (EC50). In addition, the CC50 with MT2 was 75000 nM.

With `COc1cnc(-c2ncccn2)c2[nH]cc(C(=O)C(=O)N3CCN(C(=O)c4ccccc4)CC3)c12`, the half-life in data set [9] turned out to be 32 min. Moreover, the Papp in [2] is 10.6 ×10⁻⁶ cm/s. The EC50 in data set [3] stood at 1.28 nM. Besides, the CC50 in the data set with MT2 is over 300000 nM.

`CCc1ncc(-c2ncc(OC)c3c(C(=O)C(=O)N4CCN(C(=O)c5ccccc5)CC4)c[nH]c23)s1` displayed a half-life in data set [9] of 7 min. The Papp in data set [2] worked out at 14.1 ×10⁻⁶ cm/s. In data set [3], the EC50 is 0.03 nM. Also, the CC50 with MT2 turned out to be 120000 nM.

For `COc1cnc(-n2cncn2)c2[nH]cc(C(=O)C(=O)N3CCN(C(=O)c4ccccc4)[C@H](C)C3)c12`, the remaining at 10 min in [1] and in data set [4] was 95% each time. For the same molecule, the Papp in data set [2] is 21.9 ×10⁻⁶ cm/s. In data set [3], the midpoint of the response, the EC50, lay at 0.08 nM. For the same molecule, the CC50 in the data set with MT2 was over 300000 nM.

`COc1cnc(-c2cccnc2)c2[nH]cc(C(=O)C(=O)N3CCN(C(=O)c4ccccc4)CC3)c12`: the half-life in [9] came out at 41 min. The Papp in data set [2] was under 1.5 ×10⁻⁶ cm/s. In data set [3], it took 0.09 nM to reach a half-maximal effect (EC50). Moreover, the CC50 in the data set on MT2 turned out to be 10000 nM.

The molecule `COc1cnc(-c2cnc(N)cn2)c2[nH]cc(C(=O)C(=O)N3CCN(C(=O)c4ccccc4)CC3)c12` yielded a half-life in [9] of 68 min. Further, the Papp in data set [2] stood at 3.3 ×10⁻⁶ cm/s. Further, the EC50 in data set [3] came to 0.04 nM. The CC50 in the data set with MT2 turned out to be 20000 nM.

Take `COc1cnc(-n2cnc(C)n2)c2[nH]cc(C(=O)C(=O)N3CCN(C(=O)c4ccccc4)[C@@H](C)C3)c12`: the remaining at 10 min in data set [1] was 95%. The same molecule had an EC50 in data set [3] of 0.52 nM. The CC50 with MT2 was over 300000 nM.

For `CCc1ncn(-c2ncc(OC)c3c(C(=O)C(=O)N4CCN(C(=O)c5ccccc5)[C@H](C)C4)c[nH]c23)n1`, the half-life in data set [5] was 180 min. The Vd in [6] came to 0.2 L/kg. The bioavailability in [7] amounted to 88.4%. The remaining at 10 min in data set [1] came to 90%; in [4], 84%. The Papp in [2] came out at 31.5 ×10⁻⁶ cm/s. In [8], the AUC at 24 h amounted to 82 µM·h. The EC50 in data set [3] amounted to 0.08 nM. The CC50 in the data set on MT2 was determined as 281000 nM.

As for `COc1cnc(-c2ccccn2)c2[nH]cc(C(=O)C(=O)N3CCN(C(=O)c4ccccc4)CC3)c12`, the half-life in data set [9] amounted to 15 min. In [2], the Papp is 13.4 ×10⁻⁶ cm/s. The molecule further gave a concentration for a half-maximal effect (EC50) in data set [3] of 0.13 nM. In addition, the CC50 with MT2 was found to be 4000 nM.

On to `CCN(CC)CCNc1ncn(-c2ncc(OC)c3c(C(=O)C(=O)N4CCN(C(=O)c5ccccc5)CC4)c[nH]c23)n1`, for which the results for the remaining at 10 min in [1] and in data set [4] were 100% and 87%, respectively. The Papp in data set [2] is under 1.5 ×10⁻⁶ cm/s. Besides, a half-maximal response in data set [3] (EC50) required 1.04 nM. In the data set with MT2, the CC50 is over 300000 nM.

In data set [9], `COc1cnc(-c2ccncn2)c2[nH]cc(C(=O)C(=O)N3CCN(C(=O)c4ccccc4)CC3)c12` came in with a half-life of 15 min. Also, in data set [2], the Papp amounted to 37.8 ×10⁻⁶ cm/s. In addition, the EC50 in data set [3] amounted to 0.11 nM. In addition, the CC50 in the data set with MT2 lay within 285000 to 300000 nM.

Take `COc1cnc(-n2cnc(SC)n2)c2[nH]cc(C(=O)C(=O)N3CCN(C(=O)c4ccccc4)CC3)c12`: the remaining at 10 min was 91% in [1] and 68% in data set [4]. In addition, in data set [2], the Papp was under 1.5 ×10⁻⁶ cm/s. For the same molecule, in data set [3], the concentration for a half-maximal effect (EC50) came to 0.03 nM. The CC50 in the data set with MT2 was over 300000 nM.
